In PMC3112262 (The Journal of surgical research, 2011):
Ends that are not written are not given here.

Key:
[1] = test system: human pleural mesothelial cells (CRL-9444); assay: IL-6 ELISA, cytokine-stimulated mesothelial cells; format: cell-based; details: for cytokine-induced IL-6 expression, time and dose dependence: 0.1, 1, or 10 ng/mL cytokine, 2, 6, 12, 24 h, triplicate
Procedure, shortened: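 Human pleural mesothelial cells were grown in supplemented Medium199 with 10% FBS and held 24 h in serum-free medium before cytokine (IL-1β or TNF-α) and/or test compound treatment. Media IL-6 was measured by sandwich ELISA at room temperature with 300 rpm shaking and ABTS substrate. Absorbance was read at 405 nm minus 650 nm every 5 min for 50 min. Samples were run in triplicate and normalised to cell number by Hoechst 33342 DNA stain.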

[2] = test system: hnRNPA0 in mesothelial cells; assay: Western blot, hnRNPA0 phosphorylation; format: cell-based, human; details: 1 ng/ml IL-1β
Procedure, shortened: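 Human pleural mesothelial cell line grown to confluence, serum-starved 24 h, then given 1 ng/ml IL-1β with or without test compound (1000 or 3000 µM), added together, for 6 and 12 h. Lysed in urea/phosphatase-inhibitor buffer. 20 µg protein run on 12% gels, probed for phospho-hnRNPA0 (Ser84) and β-actin, detected by infrared imaging. Band intensity normalized to β-actin.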

[3] = test system: MK2; details: ref [35]; cited from earlier work
[4] = test system: HSPB1 in human keloid fibroblasts; details: ref [36]; cited from earlier work
[5] = target: kinase; details: cited from earlier work
[6] = effect of the CPP sequence; ref [37]; cited from earlier work
[7] = test system: rat colon anastomosis; details: in vivo
[8] = target: human recombinant MK2 (h) (Homo sapiens, UniProt P49137); assay: Radiometric MK2 kinase inhibition; format: biochemical
Sequence of human recombinant MK2 (h) (P49137 whole entry): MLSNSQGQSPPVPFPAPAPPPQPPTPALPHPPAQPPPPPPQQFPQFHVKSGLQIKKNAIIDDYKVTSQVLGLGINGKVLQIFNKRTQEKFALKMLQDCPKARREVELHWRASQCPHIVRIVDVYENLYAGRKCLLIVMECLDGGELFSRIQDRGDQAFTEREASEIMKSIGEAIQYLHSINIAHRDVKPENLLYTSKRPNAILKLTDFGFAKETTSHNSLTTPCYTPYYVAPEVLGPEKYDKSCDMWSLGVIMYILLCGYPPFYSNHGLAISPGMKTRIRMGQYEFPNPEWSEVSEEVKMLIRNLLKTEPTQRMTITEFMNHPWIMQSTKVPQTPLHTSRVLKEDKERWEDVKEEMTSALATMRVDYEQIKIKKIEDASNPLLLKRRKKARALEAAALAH

[9] = test system: mesothelial cells; details: ref [37]; cited from earlier work
[10] = test system: rat colon anastomosis; assay: Anastomotic healing: hydroxyproline assay; format: in vivo; details: single treatment at surgery, both time points (4 and 10 days)
[11] = rat

IL-1β: interleukin-1β (Peprotech), stimulating cytokine
IL-6 expression after six hours, all three concentrations ([1]; 0.1, 1, 10 ng/mL IL-1β, 6 h): significantly increased IL-6 expression after six hours (p<0.05)
cytokine-induced IL-6 expression, time and dose dependence [1]: increased IL-6 expression in a time- and dose-dependent manner
IL-6 expression at 24 hours, two higher concentrations ([1]; 1 and 10 ng/mL IL-1β, 24 h): induced similar levels of IL-6 expression
upregulation of phosphorylated hnRNPA0 ([2]; 6 h, compared to controls, normalized to β-actin): 2 fold
phosphorylation of hnRNPA0 at 12 hours ([2]; 12 h): no longer upregulates the phosphorylation of hnRNPA0

KKKALNRQLGVAA [Hayess and Benndorf peptide]
MK2 activity in vitro [3]: does inhibit MK2 activity in vitro

TNF-α
IL-6 expression, 0.1 ng/mL ([1]; 0.1 ng/mL TNF-α): rarely produced significant increases in IL-6
IL-6 expression, 1 ng/mL ([1]; 1 ng/mL TNF-α, versus untreated control): did not always significantly upregulate IL-6 expression above the untreated control
cytokine-induced IL-6 expression, time and dose dependence [1]: increased IL-6 expression in a time- and dose-dependent manner
IL-6 induction potency relative to IL-1β ([1]; excluding 24-hour time point for the highest TNF-α dose): less potent inducer of IL-6 expression than IL-1β

WLRRIKAWLRRIKALNRQLGVAA
HSPB1 phosphorylation [4]: inhibited HSPB1 phosphorylation in human keloid fibroblasts
kinase specificity ([5]; effect of the CPP sequence, ref [37]): dramatically decreased the kinase specificity of the peptide
toxicity [6]: increased its associated toxicity

YARAAARQARA
peptide specificity conferred by the CPP ([5]; ref [38]): maximizes peptide specificity

YARAAARQARAKALARQLGVAA-NH2 [MMI-0100]
anastomosis bursting pressure in words [7]: did not significantly affect rat weight gain, anastomosis bursting pressure
IC50 [8]: 22 µM
highest concentration used versus toxic dose for mesothelial cells [9]: well below the toxic dose for mesothelial cells
intestinal hydroxyproline content in words [10]: did not significantly affect rat weight gain, anastomosis bursting pressure or intestinal hydroxyproline (OHP) content at either time point
in vivo side effects [11]: no obvious in vivo side effects
animals lost from the treatment group ([11]; in vivo): One animal was lost
complications of anastomosis ([11]; in vivo): did not cause any of these complications
